Compounds with a hit are over-represented: about 1.7% of the library has one in this group of screens.
DNMT1 inh – human DNMT1 methyltransferase inhibitors, primary screen, biochemical, molecular beacon, fluorescence, HinP1I cleavage, uHTS. DNA (cytosine-5)-methyltransferase 1 (Homo sapiens), P26358. inhibition (reported as % activation of signal), % at 10 µM. actives 0.83% (n = 360,000); in the data active means inhibition above about 50%
Target sequence (P26358 504-1616 limits assumed): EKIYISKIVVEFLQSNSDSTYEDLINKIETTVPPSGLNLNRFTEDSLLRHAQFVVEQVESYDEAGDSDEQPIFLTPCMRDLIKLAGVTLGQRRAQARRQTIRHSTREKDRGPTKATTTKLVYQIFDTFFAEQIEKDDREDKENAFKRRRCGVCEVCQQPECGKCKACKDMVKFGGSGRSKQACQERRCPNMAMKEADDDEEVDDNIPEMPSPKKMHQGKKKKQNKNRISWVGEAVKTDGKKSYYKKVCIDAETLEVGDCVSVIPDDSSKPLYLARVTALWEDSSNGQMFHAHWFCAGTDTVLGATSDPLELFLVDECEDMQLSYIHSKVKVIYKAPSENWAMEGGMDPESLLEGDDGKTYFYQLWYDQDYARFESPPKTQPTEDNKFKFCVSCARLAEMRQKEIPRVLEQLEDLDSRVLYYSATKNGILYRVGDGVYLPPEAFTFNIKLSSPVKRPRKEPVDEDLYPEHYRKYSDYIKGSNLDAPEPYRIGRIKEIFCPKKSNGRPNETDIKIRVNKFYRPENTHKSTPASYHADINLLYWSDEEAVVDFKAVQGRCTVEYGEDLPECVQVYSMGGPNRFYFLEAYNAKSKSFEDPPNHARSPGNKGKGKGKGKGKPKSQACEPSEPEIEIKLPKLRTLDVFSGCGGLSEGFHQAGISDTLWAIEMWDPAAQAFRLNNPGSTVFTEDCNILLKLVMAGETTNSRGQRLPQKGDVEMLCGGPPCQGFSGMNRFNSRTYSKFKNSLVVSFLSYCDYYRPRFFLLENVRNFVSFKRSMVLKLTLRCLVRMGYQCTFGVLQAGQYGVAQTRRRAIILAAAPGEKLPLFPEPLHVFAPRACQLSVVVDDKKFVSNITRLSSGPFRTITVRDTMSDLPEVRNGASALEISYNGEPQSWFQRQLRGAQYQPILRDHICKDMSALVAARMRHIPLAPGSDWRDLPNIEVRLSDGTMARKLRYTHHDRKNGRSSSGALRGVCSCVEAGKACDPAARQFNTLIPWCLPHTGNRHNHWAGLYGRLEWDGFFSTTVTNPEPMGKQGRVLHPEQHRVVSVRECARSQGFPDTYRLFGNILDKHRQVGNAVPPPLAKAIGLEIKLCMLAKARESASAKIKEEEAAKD
STEP block – STEP phosphatase inhibitors, primary screen, biochemical, fluorescence intensity, uHTS; Tyrosine-protein phosphatase non-receptor type 5 (Homo sapiens), P54829; recombinant STEP, OMFP fluorogenic substrate; actives 0.25% (n = 360,000); inhibition, % at 20 µM;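 active means inhibition at 20 µM, scaled per plate between control wells, above about 37%, limit read from the data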
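Assay system: isolated STEP enzyme / Timing: 20 min at room temperature, dark / Doses: 20 µM, 1% DMSO / Technique: fluorescence intensity, excitation 480 nm, emission 540 nm / Reagent: fluorogenic phosphatase substrate OMFP at 25 µM final / Measure: percent inhibition scaled to no-enzyme and uninhibited-enzyme controls, plate-pattern corrected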
LMPTP block – LMPTP phosphatase inhibitors, primary screen, biochemical, fluorescence intensity, uHTS | recombinant LMPTP-A, OMFP fluorogenic substrate | actives 0.22% (n = 360,000) | Low molecular weight phosphotyrosine protein phosphatase (Homo sapiens), P24666 | inhibition, % at 20 µM;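 active means compounds that cut the enzyme signal by at least half of the control window in the single-dose screen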
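Assay system: LMPTP-A, protein tyrosine phosphatase of low molecular weight / Medium: pH 6.0 Bis-Tris buffer with DTT and Triton X-100 / Schedule: 50 min enzyme reaction at room temperature, protected from light / Measured by: endpoint fluorescence intensity from OMFP dephosphorylation / Read-out basis: % inhibition relative to no-enzyme and uninhibited control wells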
Scp-1 inhibitor – Scp-1 phosphatase inhibitors, primary screen, biochemical, colorimetric, uHTS | Recombinant Scp1, phosphopeptide, malachite green phosphate absorbance | inhibition, % at 20 µM | actives 0.88% (n = 340,000) | AID 493091, 2011;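 active means inhibition above about 50% at 20 µM, limit read from the data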
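Incubation: 45 min enzyme reaction at room temperature / System: truncated SCP-1 phosphatase (76-261aa) / Reagent: Phospho 17-mer peptide substrate / Buffer or medium: Acidic Tris acetate buffer with magnesium and detergent / Signal: absorbance at 630 nm / Doses: one concentration, 20 µM, with 1.0% DMSO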
SUMO1 PPI mod – modulators of SUMO1 protein-protein interactions, primary screen, biochemical, uHTS; AID 602429, 2012; Small ubiquitin-related modifier 1 (Homo sapiens), P63165; inhibition, % at 20 µM; actives 0.33% (n = 360,000); SUMO1 binding to a labelled peptide, TR-FRET, 1 h; in the data active means inhibition above about 37%
Scp-1 conf – Scp-1 phosphatase inhibitors, retest, confirmation, biochemical, colorimetric, single concentration; shares compounds with Scp-1 inhibitor; actives 61% (n = 2,500); recombinant SCP-1 catalytic domain, phosphate release, malachite green absorbance; inhibition, % at 20 µM
Scp-1 MG ctr – colorimetric readout interference by compounds, confirmation, artefact control for Scp-1 inhibitor project, biochemical, single concentration; shares compounds with Scp-1 inhibitor; Colorimetric interference counterscreen, malachite green absorbance 630 nm; apparent inhibition (interference), % at 20 µM; 2,500 tested, under 10 active;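 further: compounds added after enzyme reaction finished so only phosphate colour detection is probed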
Scp1 DSF – Scp-1 binding by thermal shift, confirmation, orthogonal assay for Scp-1 inhibitor project, biophysical, differential scanning fluorimetry | shares compounds with Scp-1 inhibitor | Recombinant SCP1, Sypro Orange thermal shift Tm | thermal shift relative to vanadate control, % at 40 µM | actives 25% (n = 1,500) | AID 540329, 2011;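 active means substances whose mean melting-temperature shift, as a percentage of the reference inhibitor's shift, reaches about 5.3%, limit read from the data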
Each line names hits and unclear results; the compound was inactive in the other large screens (follow-up assays come after a bar, where shown).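 How the source made its calls, unless noted: active means inhibition of at least 30% at 20 µM; inactive means the rest.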

Cc1cccc(NC(=O)CN2C(=O)S/C(=C\c3cccn3-c3cccc(C(=O)O)c3)C2=O)c1	Scp-1 inhibitor 70 | Scp-1 conf 71 | Scp-1 MG ctr inactive | Scp1 DSF 11
Cc1ccc(C(c2ccc(C)c(C)c2)C(O)C2OC(=O)C(O)C2O)cc1C (centres undefined)	Scp-1 inhibitor 53 | Scp-1 conf inactive | Scp-1 MG ctr inactive
O=C1c2cccc3c(N4CCCCC4)ccc(c23)C(=O)N1c1ccccn1	none
COc1ccc(CNC(=O)C2CCCN2C(=O)Nc2cccc(Cl)c2)cc1 (centres undefined)	none (no result: Scp-1 inhibitor)
O=C(COC(=O)Cc1ccc(Cl)c(Cl)c1)NCc1ccco1	none
CCC(O)(CC)C(=O)NN(C(=O)CCl)c1ccccc1	none
O=C(COC(=O)c1cc(Br)ccc1Cl)NC1CCCC1	none
Cn1c(SCc2cc(=O)n3cc(Br)ccc3n2)nnc1C1COc2ccccc2O1 (centres undefined)	Scp-1 inhibitor 61.4 | Scp-1 conf 40.6 | Scp-1 MG ctr inactive | Scp1 DSF inactive
CSc1ccc(S(=O)(=O)NCC(=O)OCC(=O)N2CC(C)CC(C)C2)cc1[N+](=O)[O-] (centres undefined)	none
O=C(O)c1ccc(-n2ncc3c2/C(=C\c2cccc([N+](=O)[O-])c2)CC3)cc1	Scp-1 inhibitor 64.5 | Scp-1 conf 63.5 | Scp-1 MG ctr inactive | Scp1 DSF inactive
O=C(c1cc2ncc(Br)cn2n1)N1CCN(C(=O)c2ccco2)CC1	Scp-1 inhibitor 56 | Scp-1 conf 43 | Scp-1 MG ctr inactive | Scp1 DSF inactive
Cc1ccc(-n2c(=O)c3c(c4cc(C)ccc4n3C)n(CC(=O)NCC3CCCO3)c2=O)cc1 (centres undefined)	none (no result: Scp-1 inhibitor)
O=C(COC(=O)c1ccc(NS(=O)(=O)c2cccs2)cc1)Nc1nc2c(F)c(F)c(F)cc2s1	Scp-1 inhibitor 51 | Scp-1 conf 65 | Scp-1 MG ctr inactive | Scp1 DSF 26
CC(=O)Nc1cccc(/C(C)=N/NC(=O)c2ccc(NS(=O)(=O)c3cccs3)cc2)c1	Scp-1 inhibitor 64 | Scp-1 conf inactive | Scp-1 MG ctr inactive
COc1cc2c(cc1OC)C(=O)C(c1ccc3c(c1)OCO3)CC2 (centres undefined)	none (no result: Scp-1 inhibitor)
CC(C)C1C(=O)N(Cc2cn(CCC3OCCCO3)nn2)CCS(=O)(=O)N1Cc1ccc(-c2ccc(Cl)c(Cl)c2)cc1 (centres undefined)	none (no result: Scp-1 inhibitor)
Cc1ccc2nc(-c3ccc(C#N)cc3)c(Cc3ccccc3)n2c1	none (no result: DNMT1 inh, STEP block, Scp-1 inhibitor)
COc1cc2c(cc1NC(=O)c1ccc(C)c([N+](=O)[O-])c1)oc1ccccc12	none
CNc1ccc(-c2cccc(CO)c2)cn1	none (no result: Scp-1 inhibitor)
Brc1ccc(-c2nn3c(-c4ccccn4)nnc3s2)o1	Scp-1 inhibitor 72.0 | Scp-1 conf 50.3 | Scp-1 MG ctr inactive | Scp1 DSF inactive
C[N+]1(C)CC2([N+](=O)[O-])CC=C(Oc3ccccc3)C([N+](=O)[O-])(C2)C1 (centres undefined)	Scp-1 inhibitor 97 | Scp-1 conf 87 | Scp-1 MG ctr inactive | Scp1 DSF inactive
CCCCCC(=O)Nc1cccc(C2=NOC3(C2)C[C@@H](C(N)=O)N(C(=O)c2ccc(Cl)cc2)C3)c1 (some centres undefined)	Scp-1 inhibitor 65.9 | Scp-1 conf inactive | Scp-1 MG ctr inactive
